# Hits are enriched below; roughly 0.89% of the tested compounds scored in any of these assays.
# V-ATPase pH = yeast V-ATPase proton transport regulation by pHLuorin. S. cerevisiae, pHLuorin cytosolic pH fluorescence. response, % at 10 µM. 350,000 tested, 0.37% active; in the data active means response mostly above about 7.3%, no sharp cut-off; inactive means mostly below about 5.4%; further: actives read high
# T cell HTS = T cell immune modulators affecting CD8 T cell-vesicle binding; 330,000 tested, 0.068% active; 2C CD8+ T cell-vesicle binding, flow cytometry; hits give low values; response (vesicle binding), % at 7 µM;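 active means response, share of CD8 T cells binding vesicles, and their 90th percentile fluorescence all below set limits, cut at about 80% in these data, passing the limit was not always enough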;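 further: values below 100% mean blocked vesicle binding to the CD8+ T cells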
#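 Incubation: binding step 1.5 h, 37 °C, antibody labelling 20 min, ice; system: murine 2C transgenic CD8+ T lymphocytes; technique: cytometric PE anti-B7-1 and Alexa647 anti-CD8 signals after 1% paraformaldehyde fixation; also added: QL9-charged Drosophila Ld/ICAM-1/B7-1 vesicles; control set: naked versus QL9-loaded vesicles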
# MIN6 prolif = inducers of beta-cell replication in MIN6 cells; 330,000 tested, 0.29% active; proliferation, % at 10 µM; MIN6 cells proliferation, ATPlite luminescence, 48 h; cells starved in 0.2% serum; 100% = growth in 10% serum;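 active means compounds whose signal lies at least 3.5 SD above the mean of all wells on their plate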;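 further: 0% = DMSO-treated cells in low-serum medium and 100% = 10% serum control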
# NTR1 agonist = agonists of human neurotensin receptor NTR1. P30989. NTR1-U2OS beta-arrestin-GFP spot imaging, agonist mode. activation, % at 20 µM. 330,000 tested, 0.17% active. AID 493036;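 active means activation at or above 40% of the spot to cytoplasm intensity ratio, with at least 20 cells analyzed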;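 further: 0% = DMSO without peptide and 100% = 100 nM NTR1 peptide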
# Target sequence (P30989 whole entry, looked up): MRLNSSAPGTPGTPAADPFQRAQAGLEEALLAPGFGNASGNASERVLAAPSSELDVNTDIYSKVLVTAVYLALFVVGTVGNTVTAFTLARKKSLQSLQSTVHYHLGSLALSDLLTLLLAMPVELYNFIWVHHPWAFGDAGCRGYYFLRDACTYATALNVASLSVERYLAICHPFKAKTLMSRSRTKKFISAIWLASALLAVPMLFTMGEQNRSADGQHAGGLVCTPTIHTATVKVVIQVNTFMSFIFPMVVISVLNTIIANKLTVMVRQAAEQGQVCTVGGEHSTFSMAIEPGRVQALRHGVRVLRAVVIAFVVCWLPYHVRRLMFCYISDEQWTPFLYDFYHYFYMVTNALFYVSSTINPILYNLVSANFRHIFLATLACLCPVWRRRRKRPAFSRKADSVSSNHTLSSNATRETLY
# Xi reactivation = X-chromosome reactivation activator; activation, % at 7.58 µM; XiGFP mouse fibroblasts, % GFP-positive cells imaging, 3 d; cells co-treated with 5-aza-dC sensitizer; scaled so ellipticine positive control = 100%; 360,000 tested, 0.055% active;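 active means mean normalized replicate activation at least 10% and every replicate at or above 10%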;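 further: 0% = median of on-plate neutral control wells and 100% = ellipticine 6 µM median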
#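 System: SV40-immortalized XiGFP fibroblast cells, line 68-5-11 / Incubation: 3-day compound exposure, then 15 min fixation at room temperature / Compound: single concentration per compound, delivered by pin transfer / Buffer or medium: DMEM plus 5-aza-dC sensitizer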
# Arr AP2 block = blocks beta-arrestin peptide binding to AP2 adaptin | inhibition, % at 10 µM | AID 504490 | 340,000 tested, 0.31% active | FITC-arrestin peptide / GST-AP2 beads, flow cytometry; AP2 beta2 appendage carries R879A mutation;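 active means inhibition above a set limit, near 3 SD of compounds lacking own fluorescence, cut at about 54% in these data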;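 further: plate controls were DMSO wells for no effect and 5 µM unlabelled arrestin peptide for full effect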
#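 System: GST-AP2 R879A bound to glutathione beads, E. coli-expressed. Also added: 50 nM FITC-arrestin peptide. Schedule: compound with beads 12 min RT, then probe 1 h RT. Signal: bead flow cytometry, FITC channel. Read-out basis: percent response.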
# Arr AP2 CP1 = blocks beta-arrestin peptide binding to human AP2. shares compounds with Arr AP2 block. GST-AP2 beads, FITC arrestin peptide binding, flow cytometry; GST-fused beta2-adaptin appendage, R879A mutant. inhibition, % at 10 µM. 1,300 tested, 2% active. AID 504908;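 active means inhibition above a set limit, roughly 3 SD of non-fluorescent compound noise, cut at about 38% in these data; inactive means inhibition at or below that limit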;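 further: loss of bead fluorescence from 50 nM FITC arrestin peptide bound to appendage; 0% = negative control wells and 100% = excess unlabelled arrestin peptide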
# GST GSH counter = disrupts GST binding to glutathione beads, arrestin-AP2 artifact. shares compounds with Arr AP2 block. GST-fluorescein binding to GSH beads, fluorescence, counter-screen. inhibition, % at 10 µM. 1,300 tested, 2% active. AID 588338;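 active means inhibition above 50%, about 3 SD of the inhibition seen with non-fluorescent compounds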;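 further: fluorescein maleimide labelled GST captured on 4 micron glutathione beads; higher means more loss of bead fluorescence from quenching or blocked binding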
# An asterisk follows results filed as active; . = not tested or not shown.
SMILES,V-ATPase pH,T cell HTS,MIN6 prolif,NTR1 agonist,Xi reactivation,Arr AP2 block,Arr AP2 CP1,GST GSH counter
C[C@H](CO)N1C[C@H](C)[C@H](CN(C)Cc2ccc3c(c2)OCO3)Oc2ccc(NC(=O)CCC(F)(F)F)cc2CC1=O,.,.,.,.,0.4,.,.,.
O=C1/C(=C\c2ccc(-c3ccccc3Cl)o2)SC(=S)N1CC1CCCO1 (centres undefined),3.5,141.8,-1.9,-1.9,.,72.9*,41.7*,27.5
COc1ccc(Cc2noc(CN(C)CCc3ccccc3)n2)cc1OC,-5.8,369.7,-2.0,-0.2,-0.1,-4.7,.,.
Cc1cc(C)cc(NC(=S)N(Cc2ccc(Cl)cc2)Cc2ccc(C(=O)O)cc2)c1,1.2,332.6,-5.0,1.9,0.4,-6.3,.,.
Cc1ccc(Cl)cc1NC(=O)COC(=O)c1ccc(CN2CCCC2=O)cc1,-3.0,382.1,-0.8,3.5,3.5,-5.4,.,.
CC(C)NC(=O)Nc1ccc2c(c1)C(=O)N([C@H](C)CO)C[C@@H](C)[C@@H](CN(C)Cc1ccc3c(c1)OCO3)O2,.,.,.,.,-0.9,.,.,.
CCCCCc1nc2sc3c(c2c(=O)n1N)CCC3,-0.7,162.0,-2.0,-0.3,.,96.9*,-6.0,-3.4
COC(=O)c1c(NC(=O)/C=C/C(=O)O)sc(C)c1-c1ccc(C(C)C)cc1,5.7,356.3,-6.8,1.0,0.0,56.8*,-2.4,-10.5
COc1ccc(-c2[nH]ncc2-c2ccc(Cl)cc2)c(O)c1,5.5,410.1,0.8,4.9,.,8.8,.,.
C[C@@H]1CN([C@H](C)CO)C(=O)Cc2cc(NC(=O)Nc3ccc(C(F)(F)F)cc3)ccc2O[C@@H]1CN(C)Cc1ccc(Oc2ccccc2)cc1,.,.,.,.,-0.1,.,.,.
COCCSc1nnc(NS(=O)(=O)c2ccc(C)cc2)s1,7.3,258.2,0.4,-0.5,0.0,59.0*,3.4,-2.0
CCCCCOc1ccc(NC(=O)CSc2cccc3cccnc23)cc1,-1.5,111.1,-2.8,9.7,0.0,107.0*,3.7,-4.4
COc1ccc2nc(C)cc(SCC(=O)N/N=C/c3ccco3)c2c1,0.1,209.2,0.0,0.9,0.6,-1.6,.,.
Cc1cccc(N/N=C(\C(N)=O)C2=NC(C)(C)Cc3ccccc32)c1,0.9,192.2,-5.7,9.2,0.5,54.7*,19.1,0.1
Cc1ccc(S(=O)(=O)Nc2ccc3c(c2)C(=O)N([C@H](C)CO)C[C@H](C)[C@H](CN(C)C(=O)c2ccccc2)OCCCC[C@H](C)O3)cc1,.,.,.,.,0.0,.,.,.
CCCCCOc1ccc(NC(=O)C2OC3OC(C)(C)OC3C3OC(C)(C)OC23)cc1 (centres undefined),-0.2,131.0,-0.4,0.4,0.0,107.1*,-0.3,10.1
CNC[C@@H]1OCCCC[C@H](C)Oc2ccc(NC(=O)Nc3ccccc3)cc2C(=O)N([C@H](C)CO)C[C@@H]1C,.,.,.,.,0.2,.,.,.
O=C(Nc1cccnc1Cl)c1noc2c1CCc1ccccc1-2,3.7,171.3,3.5,0.0,0.0,54.7*,10.3,-15.8
Cc1cc(O)ccc1N/C=C/c1onc(C)c1[N+](=O)[O-],-3.5,269.4,-1.9,4.2,-0.1,98.6*,-1.7,8.9
O=C(CCC(=O)c1ccc(F)cc1)NN1C(=O)NC2(CCCCC2)C1=O,0.8,471.1,2.7,-0.5,0.1,17.2,.,.
O=C(Cc1ccccc1)Nc1nc(-c2ccc(F)c(F)c2)cs1,-5.5,578.1,-6.0,-0.3,0.5,-1.7,.,.
O=C(C[C@@H]1CC[C@H]2[C@@H](COC[C@H](O)CN2Cc2nccs2)O1)NCc1ccccc1F,.,.,.,.,-0.1,.,.,.
C[C@H](CO)N1C[C@H](C)[C@H](CN(C)Cc2cccc(C(F)(F)F)c2)Oc2ncc(/C=C/c3ccccc3)cc2C1=O,.,.,.,.,0.2,.,.,.
CC(Oc1cccc(Cl)c1)C(=O)Nc1cc(S(=O)(=O)N2CCOCC2)ccc1N1CCCC1 (centres undefined),-0.7,318.1,-0.1,-1.0,-0.1,62.4*,2.5,0.8
C[C@@H]1CN([C@@H](C)CO)C(=O)Cc2cc(NC(=O)Nc3ccc4c(c3)OCO4)ccc2O[C@H]1CN(C)Cc1ccc(C(=O)Nc2ccccc2N)cc1,.,.,.,.,-0.3,.,.,.
SMILES,V-ATPase pH,T cell HTS,MIN6 prolif,NTR1 agonist,Xi reactivation,Arr AP2 block,Arr AP2 CP1,GST GSH counter
O=C(O)C[C@H]1CC[C@H](NC(=O)Nc2ccccc2)[C@@H](CO)O1,.,.,.,.,-0.5,.,.,.
CCC(=O)N1CCC2(CC1)CN(Cc1cc(F)ccc1F)[C@H](CO)c1[nH]c3cc(OC)ccc3c12,.,.,.,.,0.2,.,.,.
O=C(NCC1(N2CCCCC2)CCCCC1)c1ccc(NS(=O)(=O)c2ccccc2)cc1,-0.5,149.6,-1.6,-0.9,0.4,-5.8,.,.
COc1cc(C2Nc3cccc4cccc(c34)N2)cc(OC)c1O,3.5,280.8,-4.6,-0.5,.,55.8*,16.7,9.2
CCOC(=O)C1=C(COC(=O)COc2ccccc2C#N)NC(=O)NC1C (centres undefined),-3.7,246.5,-2.9,-0.1,0.1,-15.2,-13.8,-2.5
CC(=O)N[C@@H]1[C@@H](O)[C@@H]2OC(c3ccccc3)OC[C@H]2O[C@@H]1N=[N+]=[N-] (some centres undefined),0.7,156.1,0.6,-0.1,0.0,56.2*,11.6,-3.0
CON(c1nc(N(C)C)nc(N(C)C)n1)S(=O)(=O)c1ccccc1Cl,3.1,422.4,-1.8,0.2,.,6.0,.,.
CC1=C(c2ccccc2)C(=O)C(C)(C)CC1=O,.,.,.,.,0.0,.,.,.
CCN1CCc2c(sc(NC(=O)CN3C(=O)c4ccccc4C3=O)c2C(N)=O)C1,-2.1,468.9,0.3,-0.3,0.0,2.8,.,.
COc1ccc(OCCC(=O)Nc2nccs2)cc1,8.4,199.7,0.4,-1.3,0.1,54.3*,-3.9,0.6
CC(=O)c1c(OC(=O)c2ccc(C)cc2)c2ccccc2n1C,2.0,503.0,-1.9,-0.4,.,19.8,.,.
c1ccc(Nc2cccc(Nc3ccccc3)n2)cc1,-2.4,229.7,-1.4,0.2,.,61.3*,19.7,5.9
O=C(c1ccccc1F)N(NC(=O)C(O)(c1ccccc1)c1ccccc1)c1ccccc1,4.3,474.2,-1.0,-0.6,-0.1,87.0*,-7.0,2.0

# Bioassay records from PubChem.
